Assay results from ChEMBL document CHEMBL2346557 (Bioorg Med Chem, 2013).
Values after ≈ are worked out from the molar mass of the structure shown. Active and inactive are the calls of the source. The calls are words filed in the database; no cut-off is given here.

Legend:
[1] = Tmax in CD1 mouse at 50 mg/kg, po; assay type: ADME, organism-based; parameters: dose 50 mg/kg, route oral; details: in vivo
Method in brief: (§1)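 CD1 mice (n = 3 per compound) were dosed orally at 50 mg/kg as an aqueous emulsion in 30% Labrafil. Blood was drawn at 0, 5, 15 and 30 min and 1, 2, 4, 8 and 24 h. Bioavailability and other parameters were calculated from the plasma profiles and compared against the intravenous arm.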

[2] = Terminal half life in CD1 mouse at 50 mg/kg, po; assay type: ADME, organism-based; parameters: dose 50 mg/kg, route oral; details: in vivo, read-out: beta t1/2 (converted); method in brief: as §1
Caco-2 = experiment: Apparent permeability from apical to basolateral side of human Caco2 cells; assay type: ADME, cell-based
Method in brief: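 Caco-2 monolayer permeability measured in the apical-to-basolateral direction and reported as Papp (10−6 cm/s); the efflux ratio was also determined.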

[3] = Terminal half life in CD1 mouse at 10 mg/kg, iv; assay type: ADME, organism-based; parameters: dose 10 mg/kg, route intravenous; details: in vivo, read-out: beta t1/2 (converted)
Method in brief: (§2)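 CD1 mice (n = 3 per compound) given 10 mg/kg as a single tail-vein injection in a pH 7.0 solution of 10% ethanol plus PEG400 (some compounds also with 10% DMSO). Blood was sampled at 0, 5, 15 and 30 min and 1, 2, 4, 8 and 24 h. Parameters were derived from the plasma concentration–time profiles.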

Rattus norvegicus = experiment: Total unbound AUC (0 to infinity) in Sprague-Dawley rat at 50 mg/kg, po; assay type: ADME, organism-based; parameters: dose 50 mg/kg, route oral; details: in vivo
Method in brief: (§3)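 Sprague–Dawley rats (n = 3) were dosed orally with an emulsion in 30% Labrafil. Blood was sampled from 0 to 24 h (0, 5, 15, 30 min; 1, 2, 4, 8, 24 h). Bioavailability was derived against the IV arm.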

[4] = Terminal half life in Sprague-Dawley rat at 10 mg/kg, iv; assay type: ADME, organism-based; parameters: dose 10 mg/kg, route intravenous; details: in vivo, read-out: beta t1/2 (converted)
Mus musculus [5] = experiment: Total unbound Cmax in CD1 mouse at 10 mg/kg, iv; assay type: ADME, organism-based; parameters: dose 10 mg/kg, route intravenous; details: in vivo
[6] = Clearance in Sprague-Dawley rat at 10 mg/kg, iv; assay type: ADME, organism-based; parameters: dose 10 mg/kg, route intravenous; details: in vivo
Mus musculus [7] = experiment: Total unbound Cmax in CD1 mouse at 50 mg/kg, po; assay type: ADME, organism-based; parameters: dose 50 mg/kg, route oral; details: in vivo
Canis familiaris = experiment: Total unbound AUC (0 to infinity) in beagle dog at 10 mg/kg, iv; assay type: ADME, organism-based, Canis lupus familiaris; parameters: dose 10 mg/kg, route intravenous; details: in vivo
Cytochrome P450 3A4 = Cytochrome P450 3A4 (Homo sapiens, UniProt P08684); experiment: Induction of CYP3A4 in human hepatocytes; assay type: ADME, cell-based, Hepatocyte
Cytochrome P450 3A4, sequence (P08684 whole entry): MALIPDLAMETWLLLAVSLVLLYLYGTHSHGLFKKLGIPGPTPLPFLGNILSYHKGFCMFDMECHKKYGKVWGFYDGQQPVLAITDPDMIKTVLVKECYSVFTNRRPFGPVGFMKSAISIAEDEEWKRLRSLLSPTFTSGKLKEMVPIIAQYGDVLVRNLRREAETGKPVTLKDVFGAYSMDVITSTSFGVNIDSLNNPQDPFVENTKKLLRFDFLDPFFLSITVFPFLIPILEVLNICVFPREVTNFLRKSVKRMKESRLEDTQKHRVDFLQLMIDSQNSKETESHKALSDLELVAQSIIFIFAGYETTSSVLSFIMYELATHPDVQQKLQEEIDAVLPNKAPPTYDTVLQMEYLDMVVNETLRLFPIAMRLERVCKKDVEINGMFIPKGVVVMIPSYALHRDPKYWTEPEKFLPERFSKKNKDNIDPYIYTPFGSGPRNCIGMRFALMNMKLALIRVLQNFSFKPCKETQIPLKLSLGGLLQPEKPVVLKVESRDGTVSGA
Method in brief: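 Cryopreserved hepatocytes from 3 human donors were cultured on collagen for 3 days, then dosed daily in fresh medium with 1, 10 or 100 μM compound, vehicle, or rifampin as positive control. CYP3A4 activity was read 24 h after the last dose using testosterone as probe substrate, analysed by LC/MS/MS. Induction is expressed as % of positive control; >40% in any donor counts as a potential inducer.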

[8] = molecular target: T1, Glucocorticoid receptor (Homo sapiens) (UniProt P04150); experiment: Transactivation of glucocorticoid receptor in HEK293 cells co-transfected with GRE assessed as induction of GRE-dependent gene expression at 100 ug/ml after 6 hrs by luciferase reporter gene assay; assay type: cell-based
T1 sequence (whole entry): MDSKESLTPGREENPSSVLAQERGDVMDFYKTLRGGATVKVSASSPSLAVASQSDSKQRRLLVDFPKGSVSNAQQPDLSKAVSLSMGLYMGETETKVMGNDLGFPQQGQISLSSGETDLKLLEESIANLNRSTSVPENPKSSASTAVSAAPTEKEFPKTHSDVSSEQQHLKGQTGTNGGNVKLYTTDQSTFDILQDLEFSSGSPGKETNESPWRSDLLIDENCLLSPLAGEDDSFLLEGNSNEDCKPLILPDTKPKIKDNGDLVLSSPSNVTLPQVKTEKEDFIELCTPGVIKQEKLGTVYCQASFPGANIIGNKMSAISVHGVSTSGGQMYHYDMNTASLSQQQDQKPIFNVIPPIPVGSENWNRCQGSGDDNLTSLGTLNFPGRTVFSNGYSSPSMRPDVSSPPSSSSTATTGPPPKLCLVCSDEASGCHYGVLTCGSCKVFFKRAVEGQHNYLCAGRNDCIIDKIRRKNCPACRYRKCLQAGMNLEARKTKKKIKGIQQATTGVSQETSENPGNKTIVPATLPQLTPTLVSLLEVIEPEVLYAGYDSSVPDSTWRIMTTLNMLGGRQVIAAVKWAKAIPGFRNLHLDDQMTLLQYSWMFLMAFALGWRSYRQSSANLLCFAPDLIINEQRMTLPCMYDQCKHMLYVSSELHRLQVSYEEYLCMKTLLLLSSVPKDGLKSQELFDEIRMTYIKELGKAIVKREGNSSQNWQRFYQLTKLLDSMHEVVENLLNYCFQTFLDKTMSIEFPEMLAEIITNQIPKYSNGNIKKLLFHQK
Method in brief: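 HEK-293 cells stably transfected with a GRE-driven luciferase reporter were exposed to drug at 0.01–100 μg/ml for 6 h. Cells were washed with PBS and lysed, and luciferase activity was measured by luminometer.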

Mus musculus [9] = experiment: Total unbound AUC (0 to infinity) in CD1 mouse at 50 mg/kg, po; assay type: ADME, organism-based; parameters: dose 50 mg/kg, route oral; details: in vivo
Cytochrome P450 2C9 = Cytochrome P450 2C9 (Homo sapiens, UniProt P11712); experiment: Inhibition of CYP2C9 (unknown origin); assay type: ADME
Cytochrome P450 2C9, sequence (P11712 whole entry): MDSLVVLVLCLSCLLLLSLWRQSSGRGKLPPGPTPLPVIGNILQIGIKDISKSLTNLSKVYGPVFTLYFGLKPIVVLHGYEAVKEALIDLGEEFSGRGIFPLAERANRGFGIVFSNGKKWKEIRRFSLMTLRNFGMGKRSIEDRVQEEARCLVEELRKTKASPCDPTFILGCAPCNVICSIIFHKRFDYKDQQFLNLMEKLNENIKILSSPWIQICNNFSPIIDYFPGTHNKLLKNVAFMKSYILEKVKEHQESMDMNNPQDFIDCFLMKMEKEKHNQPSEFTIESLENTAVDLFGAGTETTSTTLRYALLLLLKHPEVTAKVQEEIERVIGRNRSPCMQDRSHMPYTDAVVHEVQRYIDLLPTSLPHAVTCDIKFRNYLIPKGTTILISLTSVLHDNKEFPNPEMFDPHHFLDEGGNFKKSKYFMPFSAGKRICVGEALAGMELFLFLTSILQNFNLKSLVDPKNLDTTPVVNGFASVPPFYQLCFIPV

[10] = Terminal half life in Sprague-Dawley rat at 50 mg/kg, po; assay type: ADME, organism-based; parameters: dose 50 mg/kg, route oral; details: in vivo, read-out: beta t1/2 (converted); method in brief: as §3
[11] = Clearance in CD1 mouse at 10 mg/kg, iv; assay type: ADME, organism-based; parameters: dose 10 mg/kg, route intravenous; details: in vivo; method in brief: as §2
[12] = Solubility of the compound; assay type: physicochemical
Salmonella typhimurium = experiment: Genotoxicity in Salmonella typhimurium by Ames test; assay type: toxicity, organism-based; details: salmonella enterica subsp. enterica serovar typhimurium
Mus musculus [13] = experiment: Oral bioavailability in CD1 mouse at 50 mg/kg; assay type: ADME, organism-based; details: in vivo; method in brief: as §1
[14] = Terminal half life in beagle dog at 10 mg/kg, iv; assay type: ADME, organism-based, Canis lupus familiaris; parameters: dose 10 mg/kg, route intravenous; details: in vivo, read-out: beta t1/2 (converted)
[15] = Clearance in beagle dog at 10 mg/kg, iv; assay type: ADME, organism-based, Canis lupus familiaris; parameters: dose 10 mg/kg, route intravenous; details: in vivo
Mus musculus [16] = experiment: Total unbound AUC (0 to infinity) in CD1 mouse at 10 mg/kg, iv; assay type: ADME, organism-based; parameters: dose 10 mg/kg, route intravenous; details: in vivo
[17] = Metabolic stability in human liver microsomes assessed as compound remaining at 2 uM measured at 1 hr; assay type: ADME, Microsome; details: read-out: Stability
Method in brief: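 Liver microsomes (human, or male monkey, dog, rat or mouse) at 0.5 mg/mL final with 2 µM compound, 5 mM MgCl2 and 5 mM PBS. The reaction was started with 1 mM NADPH and run at 37 °C. Verapamil was the positive control; water replaced NADPH in the negative control. Read-out was percent parent remaining at 1 h.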

Cytochrome P450 2D6 = Cytochrome P450 2D6 (Homo sapiens, UniProt P10635); experiment: Inhibition of CYP2D6 (unknown origin); assay type: ADME
Cytochrome P450 2D6, sequence (P10635 whole entry): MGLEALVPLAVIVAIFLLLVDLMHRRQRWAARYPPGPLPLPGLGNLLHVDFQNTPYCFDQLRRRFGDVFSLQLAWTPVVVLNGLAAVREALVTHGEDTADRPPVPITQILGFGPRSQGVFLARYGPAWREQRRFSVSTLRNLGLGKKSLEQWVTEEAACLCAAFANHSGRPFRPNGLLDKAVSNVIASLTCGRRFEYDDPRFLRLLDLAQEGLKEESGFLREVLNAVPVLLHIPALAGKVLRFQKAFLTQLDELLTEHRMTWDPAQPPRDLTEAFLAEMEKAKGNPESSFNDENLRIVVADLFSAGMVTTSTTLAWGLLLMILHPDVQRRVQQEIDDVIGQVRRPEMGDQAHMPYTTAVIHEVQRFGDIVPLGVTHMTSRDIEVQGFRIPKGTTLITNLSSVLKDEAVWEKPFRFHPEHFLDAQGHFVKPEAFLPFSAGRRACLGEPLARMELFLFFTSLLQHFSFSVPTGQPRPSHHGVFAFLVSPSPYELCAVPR

[18] = AUClast in CD1 mouse at 10 mg/kg, iv; assay type: ADME, organism-based; parameters: time 0 - last, dose 10 mg/kg, route intravenous; details: plasma; method in brief: as §2
[19] = Tmax in beagle dog at 30 mg/kg, po; assay type: ADME, organism-based, Canis lupus familiaris; parameters: dose 30 mg/kg, route oral; details: in vivo
Method in brief: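 Beagles (n = 3) were given an oral emulsion in 30% Labrafil. Blood was collected at 0, 5, 15 and 30 min and at 1, 2, 4, 8 and 24 h. Bioavailability was derived relative to IV dosing.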

Tmax [1]: 2 h
half-life [2]: 0.678 h
Papp (Caco-2): 11.2 ×10⁻⁶ cm/s
half-life [3]: 0.354 h
fAUC (Rattus norvegicus): 19937 ng·h/mL
half-life [4]: 0.58 h
fCmax (Mus musculus [5]): 11167 ng/mL
clearance [6]: 20.2 mL/min/kg
fCmax (Mus musculus [7]): 6787 ng/mL
fAUC (Canis familiaris): 6791 ng·h/mL
Activity (Cytochrome P450 3A4): 24%
Activity [8]: inactive
fAUC (Mus musculus [9]): 32932 ng·h/mL
IC50 (Cytochrome P450 2C9): > 50 µM
half-life [10]: 2.29 h
clearance [11]: 18.8 mL/min/kg
solubility [12]: 187 µM (≈ 66.7 µg/mL)
F (Mus musculus [13]): 74.5%
half-life [14]: 5.42 h
clearance [15]: 24.7 mL/min/kg
fAUC (Mus musculus [16]): 8842 ng·h/mL
remaining at 1 h, 2 µM [17]: 82%
IC50 (Cytochrome P450 2D6): > 50 µM
AUC(0-t) [18]: 8840 ng·h/mL
Tmax [19]: 6 h
Compound: C[C@@H]1C[C@H]2[C@@H]3CCC4=CC(=O)C=C[C@]4(C)C3=CC[C@]2(C)[C@@]1(O)C(=O)CO [VAMOROLONE]
Activity (Salmonella typhimurium): Non-toxic
